According to ChEMBL document CHEMBL1136969, “Synthesis of novel 2-alkoxy-3-amino-3-arylpropan-1-ols and 5-alkoxy-4-aryl-1,3-oxazinanes with antimalarial activity” (J Med Chem, 2009):

Experiments:
Plasmodium falciparum = assay: Antiplasmodial activity after 48 hrs against chloroquine-sensitive Plasmodium falciparum D10 infected human erythrocytes by LDH reporter assay; format: functional, organism-based; conditions: D10, 48 h
In short: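 Asexual erythrocytic P. falciparum D10 (CQ-sensitive) kept in continuous culture (modified Trager–Jensen); growth read by parasite lactate dehydrogenase assay (modified Makler). Samples from 2 mg/mL stocks in 10% DMSO, sonicated, suspensions allowed; tested from 100 µg/mL in 2-fold serial dilutions in complete medium, 10 concentrations down to 0.2 µg/mL. Chloroquine reference from 100 ng/mL. Duplicate, one occasion; IC50 from full dose-response.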

CHO [1] = assay: Cytotoxicity against CHO cells by MTT assay; format: cell-based; conditions: Cricetulus griseus
In short: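 MTT colorimetric growth/survival assay. Samples from 2 mg/mL stocks in 10% methanol or 10% DMSO, suspensions allowed, stored at -20 °C; 10-fold serial dilutions in complete medium, six concentrations. Emetine reference from 100 µg/mL down to 0.001 µg/mL. Triplicate, one occasion; IC50 by nonlinear dose-response curve fitting.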

CHO [2] = assay: Cytotoxicity against CHO cells at 100 ug/mL by MTT assay; format: cell-based, Cricetulus griseus; conditions: chinese hamster
[3] = Selectivity index, ratio of IC50 for CHO cells to IC50 for chloroquine-sensitive Plasmodium falciparum D10; format: toxicity, cell-based; conditions: hamster, read-out: Ratio IC50

| Compound | IC90 (Plasmodium falciparum) | IC50 (Plasmodium falciparum) | IC50 (CHO [1]) | Activity (CHO [2]) | selectivity ratio [3] |
| --- | --- | --- | --- | --- | --- |
| CCN(CC)CCCC(C)Nc1ccnc2cc(Cl)ccc12 (centres undefined) [CHLOROQUINE] | 0.067 µM |  |  |  |  |
| OC[C@H](Oc1ccccc1)[C@@H](NCc1ccccc1)c1ccccc1F (relative stereo) | 223 µM | 25.1 µM |  |  |  |
| CCCN1COC[C@@H](Oc2ccccc2)[C@H]1c1ccc(OC)cc1 |  | 87.1 µM |  |  |  |
| CCCN[C@@H](c1cccc(OC)c1)[C@H](CO)Oc1ccccc1 | 102 µM | 25.2 µM |  |  |  |
| CC[C@H]1CN2CCc3cc(OC)c(OC)cc3[C@@H]2C[C@@H]1C[C@H]1NCCc2cc(OC)c(OC)cc21 [EMETINE] |  |  | 0.108 µM |  |  |
| OC[C@H](OCc1ccccc1)[C@H](Nc1ccccc1)c1ccc(Cl)cc1 (relative stereo) | 12.5 µM | 6.36 µM |  | Non-toxic |  |
| CCCN[C@@H](c1ccc(OC)cc1)[C@H](CO)Oc1ccccc1 | 47.8 µM | 16.4 µM | 145 µM |  | 8.8 |
| CO[C@@H]1COCN(C(C)(C)C)[C@@H]1c1ccc(C)cc1 (relative stereo) |  | 121 µM |  |  |  |
| Cc1ccc([C@@H]([C@H](CO)OCc2ccccc2)N(C)CC(C)C)cc1 (relative stereo) |  | 82 µM |  |  |  |
| CCCN[C@@H](c1ccccc1)[C@H](CO)Oc1ccccc1 |  | 85.2 µM |  |  |  |
| OC[C@H](OCc1ccccc1)[C@@H](NCc1ccccc1)c1ccccc1Br (relative stereo) | 43.1 µM | 10.5 µM |  | Non-toxic |  |
| CC(C)N[C@@H](c1ccccc1)[C@H](CO)OCc1ccccc1 (relative stereo) | 165 µM | 45.9 µM |  |  |  |
| CCCN[C@@H](c1ccc(C)cc1)[C@H](CO)Oc1ccccc1 | 252 µM | 13.7 µM | 326 µM |  | 23.8 |
| CC(C)N1COC[C@@H](OCc2ccccc2)[C@H]1c1ccccc1 (relative stereo) |  | 66.3 µM |  |  |  |
| Cc1ccc([C@@H]2[C@H](OCc3ccccc3)COCN2CC(C)C)cc1 (relative stereo) |  | 30.3 µM |  |  |  |
| COc1cccc([C@@H](NC2CCCCC2)[C@H](CO)OC)c1 (relative stereo) |  | 175 µM |  |  |  |
| Fc1ccccc1[C@@H]1[C@H](Oc2ccccc2)COCN1Cc1ccccc1 (relative stereo) | 118 µM | 16.8 µM |  | Non-toxic |  |
| Cc1ccc([C@H](NCC(C)C)[C@H](CO)OCc2ccccc2)cc1 (relative stereo) | 70.8 µM | 15.3 µM | 144 µM |  | 9.4 |
| CCCN1COC[C@@H](Oc2ccccc2)[C@H]1c1ccc(C)cc1 (relative stereo) |  | 129 µM |  |  |  |
| Brc1ccccc1[C@@H]1[C@H](OCc2ccccc2)COCN1Cc1ccccc1 (relative stereo) | 38.6 µM | 14.1 µM |  | Non-toxic |  |
| COc1cccc([C@@H]2[C@H](OC)COCN2C2CCCCC2)c1 (relative stereo) |  | 42.6 µM |  |  |  |
| Clc1ccc([C@@H]2[C@H](OCc3ccccc3)COCN2c2ccccc2)cc1 (relative stereo) | 138 µM | 19.4 µM |  |  |  |
| CCCN1COC[C@@H](Oc2ccccc2)[C@H]1c1ccccc1 (relative stereo) |  | 84.9 µM |  |  |  |
